Results pooled from the literature.
Lines come from different studies, so protocols differ.
Target: Tyrosine-protein kinase ITK/TSK (ITK, Homo sapiens, UniProt Q08881)
One construct used (Q08881 1-620): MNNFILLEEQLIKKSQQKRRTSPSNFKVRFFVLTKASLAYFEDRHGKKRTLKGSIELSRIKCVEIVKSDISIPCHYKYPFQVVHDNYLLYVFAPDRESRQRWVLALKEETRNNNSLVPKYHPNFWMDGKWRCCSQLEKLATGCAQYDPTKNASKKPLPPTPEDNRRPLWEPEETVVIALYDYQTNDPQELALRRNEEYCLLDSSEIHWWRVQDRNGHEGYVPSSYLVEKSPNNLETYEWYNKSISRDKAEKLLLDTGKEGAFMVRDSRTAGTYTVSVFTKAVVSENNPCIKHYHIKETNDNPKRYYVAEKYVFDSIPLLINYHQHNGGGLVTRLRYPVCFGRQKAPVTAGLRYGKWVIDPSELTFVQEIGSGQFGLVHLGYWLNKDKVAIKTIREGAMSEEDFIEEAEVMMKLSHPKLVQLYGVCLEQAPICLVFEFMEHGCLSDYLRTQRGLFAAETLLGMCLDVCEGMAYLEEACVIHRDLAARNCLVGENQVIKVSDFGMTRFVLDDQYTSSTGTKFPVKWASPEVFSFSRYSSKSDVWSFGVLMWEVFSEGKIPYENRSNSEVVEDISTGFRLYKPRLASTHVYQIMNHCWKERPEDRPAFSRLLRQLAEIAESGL

Compound | observed | action | technique | concentration | measurement | value
c1nc2c(Nc3ccc4c(c3)OCCO4)nc(Nc3ccc4c(c3)OCCO4)nc2[nH]1 | enzyme activity | inhibitor |  | 10 µM | activity vs control | 5.1%
Cc1ccc(C(=O)Nc2ccc(CN3CCN(C)CC3)c(C(F)(F)F)c2)cc1C#Cc1cnc2cccnn12 | enzyme activity |  |  | 23.5 nM | remaining activity | 82%
CCN(CC)CCNC(=O)c1c(C)[nH]c(/C=C2\C(=O)Nc3ccc(Cl)cc32)c1C | enzyme activity | inhibitor |  | 0.5 µM | remaining activity | 30%
CCC(=O)N[C@H]1CC[C@@H](C(=O)N(C)c2ccc(-c3nc4ccccc4o3)cc2)C1 | cell-free assay |  | competition with immobilised ligand | 1 µM | remaining binding | 100%
Nc1ncnc2occ(-c3ccc(NC(=O)Nc4cc(C(F)(F)F)ccc4F)cc3)c12 | cell-free assay |  |  | 20 µM | remaining signal | 12%
COc1cc2nccc(Oc3ccc(NC(=S)NC(=O)c4ccccc4C)cc3)c2cc1OC | enzyme activity | inhibitor |  | 0.5 µM | remaining activity | 80.6%
CC(C)(C)c1nc(-c2cccc(NS(=O)(=O)c3c(F)cccc3F)c2F)c(-c2ccnc(N)n2)s1 | enzyme activity | inhibitor | radiometric | 1 µM | remaining activity | 109%
COc1cc2ncnc(Nc3ccc(Oc4ccccc4)c(C)c3C)c2cc1OC | enzyme activity | inhibitor |  | 1 µM | inhibition | 7%
O=C1Nc2ccc(Cl)cc2C1=Cc1cc(Cl)c(O)c(Cl)c1 | cell-free assay |  |  | 0.5 µM | remaining signal | 91.8%
CC(=O)N1CCC(c2ccc(C(=O)NC(=N)N)cc2C(F)(F)F)CC1 | cell-free assay |  | competition with immobilised ligand | 1 µM | remaining binding | 100%
CN1CC(Oc2cnc(C#N)cc2-c2ccn3nc(NC(=O)C4CC4)cc3c2)C1 | enzyme activity | inhibitor |  | 1 µM | inhibition | 3%
O=C(NC[C@@H]1[C@H]2CN(C(=O)OCc3cc(C(F)(F)F)cc(C(F)(F)F)c3)C[C@@H]12)c1ccc2[nH]nnc2c1 | cell-free assay |  | competition with immobilised ligand | 1 µM | remaining binding | 100%
Cc1cc(NC(=O)c2cccc3cc(-c4cccc5[nH]nc(N)c45)ccc23)ccc1F | enzyme activity | inhibitor |  | 0.1 µM | activity vs control | 104%
CNC(=O)c1cc(Oc2ccc(NC(=O)Nc3ccc(Cl)c(C(F)(F)F)c3)cc2)ccn1 | enzyme activity | inhibitor |  | 10 µM | inhibition | 32%
O=c1cc(-c2cccc3c2Sc2ccccc2S3)oc(N2CCOCC2)c1 | enzyme activity | inhibitor |  | 0.5 µM | remaining activity | 96.6%
Cc1ccc(C(=O)NCc2ccsc2)cc1C#Cc1cn(C(C)C)c2ncnc(N)c12 | enzyme activity | inhibitor |  | 1 µM | activity vs control | 97%
Cc1ccc(Nc2nccc(N(C)c3ccc4c(C)n(C)nc4c3)n2)cc1S(N)(=O)=O | cell-free assay |  |  | 0.5 µM | remaining signal | 115%
C[C@@H]1CN(c2cc(-c3n[nH]c4ccc(OC5(C)CC5)cc34)ncn2)C[C@H](C)O1 | cell-free assay |  | competition with immobilised ligand | 0.1 µM | remaining binding | 87%
O=C(Nc1cnn(-c2csc(C(=O)NC3COC3)c2)c1)Nc1ccccc1Cl | enzyme activity | inhibitor |  | 5 µM | remaining activity | 107%
O=C(Nc1cccnn1)N1CCC(=Cc2cccc(Oc3ccc(C(F)(F)F)cn3)c2)CC1 | cell-free assay |  | competition with immobilised ligand | 1 µM | remaining binding | 100%
COc1cc(Cl)c(C(=O)N[C@@H](CN[C@H]2CC[C@@H](N)CC2)Cc2ccc(C#N)cc2)cc1-c1ccc(CN[C@H](C)c2ccc(C)cc2)o1 | enzyme activity | inhibitor |  | 1 µM | remaining activity | 104%
CS(=O)(=O)N1CCCC(NC(=O)[C@H](CCC2CCCCC2)NC(=O)c2ccc(CNc3ncnc4c3nnn4-c3ccccc3)cc2)C1 (stereo partly drawn) | cell-free assay |  | competition with immobilised ligand | 0.1 µM | remaining binding | 100%
CN(C)C1CCN(CC#Cc2nn(C3CCCC3)c3nc(NCc4ccccc4)ncc23)C1 (stereo not drawn) | enzyme activity | inhibitor | FRET | 0.1 µM | inhibition | 1%
CCCOc1ccc([C@H]2[C@H](C(=O)O)[C@@H](c3ccc4c(c3)OCO4)CN2CC(=O)Nc2c(CC)cccc2CC)cc1 | cell-free assay |  | competition with immobilised ligand | 1 µM | remaining binding | 96%
O=c1c2ccccc2[nH]c(=S)n1CCN1CCC(=C(c2ccc(F)cc2)c2ccc(F)cc2)CC1 | enzyme activity | inhibitor |  | 0.5 µM | remaining activity | 97.1%
CCN(CC)CCNC(=O)c1c(C)[nH]c(/C=C2\C(=O)Nc3ccc(F)cc32)c1C | enzyme activity | inhibitor |  | 10 µM | inhibition | 93%
CC(C)CC(=O)N1CCc2nc(-c3ccc(Br)cc3)nc(N(C)Cc3ccccc3)c2C1 | cell-free assay |  | competition with immobilised ligand | 0.1 µM | remaining binding | 100%
